Source: publication PMC9647759 (Pharmaceutical Chemistry Journal, 2022)

Key:
[1] = test system: Vero cells; assay: In vitro cytotoxicity assay on Vero cells; assay type: cell-based, monkeys; details: 100 μM, 24 h, 3000 Vero cells/well
How it was run: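 Vero cells, about 3000 per well at 90% confluency, were exposed to the test compound at 100 μM for 24 h at 37°C in a CO2 incubator. The percentage of metabolically active cells was compared with untreated control to give cytotoxicity. Three independent runs were done.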

[2] = test system: female Wistar rats; assay: Acute oral toxicity; assay type: in vivo; details: 100 mg/kg, observed 48 h for mortality
How it was run: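 Female Wistar rats were fasted overnight, then given the test compound orally as a single 100 mg/kg dose. Animals were watched for signs of morbidity […].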

Structure (SMILES): Cc1nc2ccccc2n1CC(=O)NNc1ccccc1 [MBPHYD, 2-(2-methyl-1H-benzimidazol-1-yl)-N′-phenylacetohydrazide]
- toxicity in vitro [1]: non-toxic
- toxicity in vivo [2]: non-toxic

Structure (SMILES): Cc1nc2ccccc2n1CC(=O)NN [MBNHYD, 2-(2-methyl-1H-benzimidazol-1-yl) acetohydrazide]
- toxicity in vitro [1]: non-toxic
- toxicity in vivo [2]: non-toxic
